# Test results as given in ChEMBL document CHEMBL4177764 (J Med Chem, 2018).
# The source made the active and inactive calls. No cut-off for these calls is given here.
# Columns and labels:
# KARPAS-299 = experiment: Antiproliferative activity against human KARPAS299 cells after 72 hrs by CellTiter-Glo luminescent cell viability assay; type: functional, cell-based
# [1] = biological target: T1, ALK tyrosine kinase receptor (Homo sapiens, UniProt Q9UM73); experiment: Induction of ALK degradation in human NCI-H3122 cells after 16 hrs by immunoblot method; type: cell-based
# Method in brief: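 H3122 and Karpas 299 cells were given a dose titration for 16 h. ALK and Aurora A were then read by immunoblot. DC50 was calculated from the titrations, two independent experiments.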
# [2] = biological target: T1, ALK tyrosine kinase receptor; experiment: Induction of ALK degradation in human NCI-H3122 cells at 250 nM after 4 hrs by immunoblot method; type: cell-based
# Target sequence in this assay (Q9UM73 19-1620 limits assumed): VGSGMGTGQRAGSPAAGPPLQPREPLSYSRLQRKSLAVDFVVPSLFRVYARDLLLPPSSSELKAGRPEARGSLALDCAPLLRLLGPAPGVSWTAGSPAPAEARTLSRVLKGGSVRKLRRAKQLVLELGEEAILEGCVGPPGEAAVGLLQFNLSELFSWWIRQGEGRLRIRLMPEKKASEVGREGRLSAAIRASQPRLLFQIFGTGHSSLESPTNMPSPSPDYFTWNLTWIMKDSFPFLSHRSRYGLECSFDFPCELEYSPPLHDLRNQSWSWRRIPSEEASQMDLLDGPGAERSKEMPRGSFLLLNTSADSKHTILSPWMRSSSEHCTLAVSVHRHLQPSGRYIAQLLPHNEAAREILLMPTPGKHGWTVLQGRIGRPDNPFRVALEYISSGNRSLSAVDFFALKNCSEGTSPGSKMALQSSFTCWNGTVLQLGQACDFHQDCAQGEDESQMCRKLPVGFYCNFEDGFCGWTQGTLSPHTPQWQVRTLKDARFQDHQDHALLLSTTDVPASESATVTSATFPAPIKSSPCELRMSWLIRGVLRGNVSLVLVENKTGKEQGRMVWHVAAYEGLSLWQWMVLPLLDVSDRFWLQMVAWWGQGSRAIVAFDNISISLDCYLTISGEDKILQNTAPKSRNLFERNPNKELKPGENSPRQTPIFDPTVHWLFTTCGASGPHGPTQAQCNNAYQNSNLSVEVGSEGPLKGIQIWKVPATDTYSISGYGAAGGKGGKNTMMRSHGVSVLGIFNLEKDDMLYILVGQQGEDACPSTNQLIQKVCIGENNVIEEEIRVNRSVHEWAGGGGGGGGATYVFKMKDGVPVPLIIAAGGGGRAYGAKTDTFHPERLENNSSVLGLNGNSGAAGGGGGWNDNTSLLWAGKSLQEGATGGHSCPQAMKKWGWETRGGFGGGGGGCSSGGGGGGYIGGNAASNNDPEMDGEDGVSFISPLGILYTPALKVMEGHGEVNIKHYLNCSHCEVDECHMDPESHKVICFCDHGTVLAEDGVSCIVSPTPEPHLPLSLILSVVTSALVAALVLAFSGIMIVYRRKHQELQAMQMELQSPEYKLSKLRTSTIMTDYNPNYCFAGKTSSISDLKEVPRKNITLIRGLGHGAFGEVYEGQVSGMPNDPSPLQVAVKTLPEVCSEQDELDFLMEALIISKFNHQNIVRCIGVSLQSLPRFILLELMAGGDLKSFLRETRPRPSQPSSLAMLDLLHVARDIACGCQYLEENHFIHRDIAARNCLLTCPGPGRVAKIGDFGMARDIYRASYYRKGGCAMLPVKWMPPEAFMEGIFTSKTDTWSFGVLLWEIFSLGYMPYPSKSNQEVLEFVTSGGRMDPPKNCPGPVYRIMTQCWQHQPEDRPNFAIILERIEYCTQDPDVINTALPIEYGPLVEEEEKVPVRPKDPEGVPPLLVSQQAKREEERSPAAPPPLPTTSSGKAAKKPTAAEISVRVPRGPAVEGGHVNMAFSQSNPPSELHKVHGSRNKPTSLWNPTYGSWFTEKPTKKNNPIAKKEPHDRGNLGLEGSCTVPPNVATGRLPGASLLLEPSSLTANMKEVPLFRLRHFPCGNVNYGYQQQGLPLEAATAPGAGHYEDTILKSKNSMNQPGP
# [3] = biological target: T1, ALK tyrosine kinase receptor; experiment: Induction of ALK degradation in human KARPAS299 cells at 250 nM after 8 hrs by immunoblot method; type: cell-based
# Target sequence in this assay (Q9UM73 19-1620 limits assumed): as above
# [4] = biological target: T1, ALK tyrosine kinase receptor; experiment: Induction of ALK degradation in human NCI-H3122 cells at 250 nM after 16 hrs in presence of proteasome inhibitor carfilzomib by immunoblot method; type: cell-based
# Target sequence in this assay (Q9UM73 19-1620 limits assumed): as above
# [5] = biological target: T1, ALK tyrosine kinase receptor; experiment: Induction of ALK degradation in human KARPAS299 cells at 250 nM after 16 hrs in presence of proteasome inhibitor carfilzomib by immunoblot method; type: cell-based
# Target sequence in this assay (Q9UM73 19-1620 limits assumed): as above
# [6] = biological target: T2, Aurora kinase A (Homo sapiens) (UniProt O14965); experiment: Induction of aurora A degradation in human KARPAS299 cells at 250 nM after 16 hrs in presence of proteasome inhibitor carfilzomib by immunoblot method; type: cell-based
# T2 sequence (whole entry): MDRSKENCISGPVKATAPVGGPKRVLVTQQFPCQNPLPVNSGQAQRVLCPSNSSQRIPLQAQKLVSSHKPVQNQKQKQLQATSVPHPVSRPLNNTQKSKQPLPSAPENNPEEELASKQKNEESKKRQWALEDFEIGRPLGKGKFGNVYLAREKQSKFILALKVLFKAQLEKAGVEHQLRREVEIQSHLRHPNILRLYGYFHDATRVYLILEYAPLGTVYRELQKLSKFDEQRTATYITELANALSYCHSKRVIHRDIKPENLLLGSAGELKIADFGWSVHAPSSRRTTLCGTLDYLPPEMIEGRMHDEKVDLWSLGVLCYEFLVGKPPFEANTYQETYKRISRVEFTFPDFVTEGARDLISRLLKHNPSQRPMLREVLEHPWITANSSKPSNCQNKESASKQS
# [7] = biological target: T1, ALK tyrosine kinase receptor; experiment: Induction of ALK degradation in human NCI-H3122 cells at 250 nM after 16 hrs in presence of […] inhibitor MLN4924 by immunoblot method; type: cell-based
# Target sequence in this assay (Q9UM73 19-1620 limits assumed): as the sequence (Q9UM73 19-1620 limits assumed) above
# [8] = biological target: T2, Aurora kinase A (Homo sapiens); experiment: Induction of aurora A degradation in human NCI-H3122 cells at 250 nM after 16 hrs in presence of […] inhibitor MLN4924 by immunoblot method; type: cell-based
# [9] = biological target: T1, ALK tyrosine kinase receptor; experiment: Induction of ALK degradation in human KARPAS299 cells at 250 nM after 16 hrs in presence of ALK inhibitor LDK378 by immunoblot method; type: cell-based
# Target sequence in this assay (Q9UM73 19-1620 limits assumed): as the sequence (Q9UM73 19-1620 limits assumed) above
# SH-SY5Y = experiment: Antiproliferative activity against human SH-SY5Y cells after 72 hrs by CellTiter-Glo luminescent cell viability assay; type: functional, cell-based
# Homo sapiens = species on record: Homo sapiens; experiment: Antiproliferative activity against human CHLA20 cells after 72 hrs in presence of ABCB1 shRNA by CellTiter-Glo luminescent cell viability assay; type: functional, cell-based
# [10] = biological target: T2, Aurora kinase A (Homo sapiens); experiment: Induction of aurora A degradation in human Kelly cells at 100 nM after 16 hrs in presence of […] inhibitor MLN4924 by immunoblot method; type: cell-based
# Method in brief: (§1)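 Cells were pre-treated for 2 h with DMSO, carfilzomib, MLN4924 or pomalidomide, then treated with compound for 16 h, with immunoblot read-out. CHLA20 cells also received 125 nM tariquidar throughout.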
# [11] = biological target: T2, Aurora kinase A (Homo sapiens); experiment: Induction of aurora A degradation in human Kelly cells at 100 nM after 16 hrs in presence of pomalidomide by immunoblot method; type: cell-based; method in brief: as §1
# [12] = biological target: T1, ALK tyrosine kinase receptor; experiment: Induction of ALK degradation in human CHLA20 cells at 100 nM after 16 hrs in presence of pomalidomide and ABCB1 inhibitor tariquidar by immunoblot method; type: cell-based
# Method in brief: (§2)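 CHLA20 cells were kept with 125 nM tariquidar and pre-treated for 2 h with DMSO, carfilzomib, MLN4924, pomalidomide, TAE684 or LDK378. A 16 h degrader treatment followed, with immunoblot readout of ALK.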
# [13] = biological target: T1, ALK tyrosine kinase receptor; experiment: Induction of ALK degradation in human Kelly cells at 100 nM after 16 hrs in presence of ALK inhibitor TAE684 by immunoblot method; type: cell-based
# Method in brief: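 Kelly cells were pre-treated for 2 h with DMSO, carfilzomib, MLN4924, pomalidomide, TAE684 or LDK378. Degrader treatment followed for 16 h, and ALK was read by immunoblot.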
# [14] = biological target: T1, ALK tyrosine kinase receptor; experiment: Induction of ALK degradation in human CHLA20 cells at 100 nM after 16 hrs in presence of ALK inhibitor TAE684 and ABCB1 inhibitor tariquidar by immunoblot method; type: cell-based; method in brief: as §2
# [15] = biological target: T1, ALK tyrosine kinase receptor; experiment: Induction of ALK degradation in human CHLA20 cells assessed as decrease in ALK phosphorylation at Y1507 at 50 to 250 nM after 16 hrs in presence of ABCB1 inhibitor tariquidar by immunoblot method; type: cell-based
# Method in brief: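 CHLA20 neuroblastoma cells (ABCB1-high) were co-treated with 125 nM tariquidar throughout. They were dose-titrated for 16 hours and read by immunoblot.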
# [16] = biological target: T1, ALK tyrosine kinase receptor; experiment: Induction of ALK degradation in human Kelly cells at 100 nM after 4 hrs by immunoblot method; type: cell-based
# Method in brief: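 Kelly cells were treated with 100 nM compound for varying times and lysed at each time point. ALK levels were read by immunoblot.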
# [17] = biological target: Focal adhesion kinase 1 (Homo sapiens) (UniProt Q05397); experiment: Induction of PTK2 degradation in human KARPAS299 cells at 0.01 to 1 uM after 16 hrs by immunoblot method; type: cell-based
# Sequence of Focal adhesion kinase 1 (Homo sapiens) (Q05397 2-1052 limits assumed): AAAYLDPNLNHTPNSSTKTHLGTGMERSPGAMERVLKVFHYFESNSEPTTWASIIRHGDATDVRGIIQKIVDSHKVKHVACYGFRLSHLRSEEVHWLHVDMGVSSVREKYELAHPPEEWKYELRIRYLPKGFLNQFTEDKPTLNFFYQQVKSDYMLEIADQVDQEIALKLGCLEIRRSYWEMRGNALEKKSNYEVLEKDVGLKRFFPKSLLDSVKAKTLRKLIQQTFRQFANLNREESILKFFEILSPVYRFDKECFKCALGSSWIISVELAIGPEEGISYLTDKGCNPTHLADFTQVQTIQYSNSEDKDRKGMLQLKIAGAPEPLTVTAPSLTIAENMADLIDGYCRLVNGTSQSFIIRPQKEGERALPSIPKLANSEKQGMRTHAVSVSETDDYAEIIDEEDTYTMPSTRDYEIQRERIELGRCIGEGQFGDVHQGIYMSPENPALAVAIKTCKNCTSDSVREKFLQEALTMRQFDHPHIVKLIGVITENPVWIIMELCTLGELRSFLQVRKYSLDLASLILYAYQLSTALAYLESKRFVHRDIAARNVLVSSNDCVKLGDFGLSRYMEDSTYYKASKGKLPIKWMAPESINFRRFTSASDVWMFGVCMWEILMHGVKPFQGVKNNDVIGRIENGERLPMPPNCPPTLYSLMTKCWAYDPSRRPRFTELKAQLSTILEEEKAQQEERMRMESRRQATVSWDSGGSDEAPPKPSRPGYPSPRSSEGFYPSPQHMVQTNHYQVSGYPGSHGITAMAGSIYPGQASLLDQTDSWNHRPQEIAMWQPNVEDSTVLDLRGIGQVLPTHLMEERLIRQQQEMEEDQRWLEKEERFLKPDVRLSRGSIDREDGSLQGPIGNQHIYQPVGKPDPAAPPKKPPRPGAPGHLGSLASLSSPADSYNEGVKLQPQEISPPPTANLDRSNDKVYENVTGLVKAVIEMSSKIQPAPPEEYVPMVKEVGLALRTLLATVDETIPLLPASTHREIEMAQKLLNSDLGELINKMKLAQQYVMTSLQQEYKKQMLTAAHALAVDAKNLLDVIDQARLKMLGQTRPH
# [18] = biological target: Focal adhesion kinase 1 (Homo sapiens) (UniProt Q05397); experiment: Induction of PTK2 degradation in human NCI-H3122 cells at 0.01 to 1 uM after 16 hrs by immunoblot method; type: cell-based
# [19] = biological target: Ribosomal protein S6 kinase alpha-1 (Homo sapiens) (UniProt Q15418); experiment: Induction of RPS6KA1 degradation in human NCI-H3122 cells at 0.01 to 1 uM after 16 hrs by immunoblot method; type: cell-based
# Sequence of Ribosomal protein S6 kinase alpha-1 (Homo sapiens) (Q15418 whole entry): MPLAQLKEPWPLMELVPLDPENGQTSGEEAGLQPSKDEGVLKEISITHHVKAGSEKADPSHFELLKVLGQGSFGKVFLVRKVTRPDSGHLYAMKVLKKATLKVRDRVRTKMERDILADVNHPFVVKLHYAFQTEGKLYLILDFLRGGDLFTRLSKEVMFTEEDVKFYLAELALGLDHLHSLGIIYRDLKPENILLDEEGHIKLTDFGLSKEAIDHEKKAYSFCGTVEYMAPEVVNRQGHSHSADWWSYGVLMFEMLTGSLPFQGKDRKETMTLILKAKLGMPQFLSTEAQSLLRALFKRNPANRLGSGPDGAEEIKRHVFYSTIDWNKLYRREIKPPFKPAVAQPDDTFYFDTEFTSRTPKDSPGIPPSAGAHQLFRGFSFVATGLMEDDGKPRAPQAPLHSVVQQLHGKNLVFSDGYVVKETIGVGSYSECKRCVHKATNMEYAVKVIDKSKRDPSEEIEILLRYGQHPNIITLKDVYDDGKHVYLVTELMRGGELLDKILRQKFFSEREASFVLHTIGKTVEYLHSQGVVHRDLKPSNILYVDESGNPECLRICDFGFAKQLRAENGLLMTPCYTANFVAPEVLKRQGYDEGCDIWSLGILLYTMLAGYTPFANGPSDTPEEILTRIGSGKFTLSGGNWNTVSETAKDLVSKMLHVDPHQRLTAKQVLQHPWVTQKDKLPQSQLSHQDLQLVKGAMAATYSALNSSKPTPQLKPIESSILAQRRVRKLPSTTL
# [20] = biological target: Tyrosine-protein kinase Fer (Homo sapiens) (UniProt P16591); experiment: Induction of FER degradation in human KARPAS299 cells at 0.01 to 1 uM after 16 hrs by immunoblot method; type: cell-based
# Sequence of Tyrosine-protein kinase Fer (Homo sapiens) (P16591 whole entry, looked up): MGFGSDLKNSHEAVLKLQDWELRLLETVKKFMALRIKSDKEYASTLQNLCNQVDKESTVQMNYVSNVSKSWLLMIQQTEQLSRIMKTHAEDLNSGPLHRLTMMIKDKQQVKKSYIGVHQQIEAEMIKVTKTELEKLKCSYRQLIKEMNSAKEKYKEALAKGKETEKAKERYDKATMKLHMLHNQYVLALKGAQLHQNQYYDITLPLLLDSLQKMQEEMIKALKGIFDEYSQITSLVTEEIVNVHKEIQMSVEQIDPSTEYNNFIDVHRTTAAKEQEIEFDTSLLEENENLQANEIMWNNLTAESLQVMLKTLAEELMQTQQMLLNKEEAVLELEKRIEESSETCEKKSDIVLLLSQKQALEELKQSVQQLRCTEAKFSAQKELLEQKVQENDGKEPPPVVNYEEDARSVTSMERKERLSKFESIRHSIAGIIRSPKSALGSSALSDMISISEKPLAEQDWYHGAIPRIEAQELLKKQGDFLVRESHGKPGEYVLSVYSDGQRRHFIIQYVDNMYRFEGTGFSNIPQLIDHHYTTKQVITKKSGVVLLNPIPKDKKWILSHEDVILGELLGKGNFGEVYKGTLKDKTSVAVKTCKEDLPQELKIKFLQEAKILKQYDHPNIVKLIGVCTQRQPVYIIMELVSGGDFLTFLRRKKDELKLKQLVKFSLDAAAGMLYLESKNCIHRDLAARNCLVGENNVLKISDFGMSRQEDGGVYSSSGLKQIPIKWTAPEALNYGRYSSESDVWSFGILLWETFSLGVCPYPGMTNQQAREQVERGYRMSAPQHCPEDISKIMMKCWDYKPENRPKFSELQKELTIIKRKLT
# [21] = biological target: Focal adhesion kinase 1 (Homo sapiens) (UniProt Q05397); experiment: Induction of PTK2 degradation in human Kelly cells at 10 to 160 nM after 16 hrs by immunoblot method; type: cell-based
# [22] = biological target: Tyrosine-protein kinase Fer (Homo sapiens) (UniProt P16591); experiment: Induction of FER degradation in human Kelly cells at 10 to 160 nM after 16 hrs by immunoblot method; type: cell-based
# [23] = biological target: Ribosomal protein S6 kinase alpha-1 (Homo sapiens) (UniProt Q15418); experiment: Induction of RPS6KA1 degradation in human Kelly cells at 10 to 160 nM after 16 hrs by immunoblot method; type: cell-based
# [24] = biological target: Focal adhesion kinase 1 (Homo sapiens) (UniProt Q05397); experiment: Induction of PTK2 degradation in human NCI-H3122 cells at 250 nM measured over 2 to 16 hrs by immunoblot method; type: cell-based
# [25] = biological target: Tyrosine-protein kinase Fer (Homo sapiens) (UniProt P16591); experiment: Induction of FER degradation in human NCI-H3122 cells at 250 nM measured over 2 to 16 hrs by immunoblot method; type: cell-based
# [26] = biological target: T2, Aurora kinase A (Homo sapiens); experiment: Induction of aurora A degradation in human NCI-H3122 cells at 250 nM measured over 2 to 16 hrs by immunoblot method; type: cell-based
# [27] = biological target: Ribosomal protein S6 kinase alpha-1 (Homo sapiens) (UniProt Q15418); experiment: Induction of RPS6KA1 degradation in human Kelly cells at 100 nM measured over 2 to 16 hrs by immunoblot method; type: cell-based
DC50 [1] [nM],Activity [2],Activity [3],Activity [4],Activity [5],Activity [6],Activity [7],Activity [8],Activity [9],Activity [10],Activity [11],Activity [12],Activity [13],Activity [14],Activity [15],Activity [16],Activity [17],SMILES,Activity (KARPAS-299),Activity (SH-SY5Y),Activity (Homo sapiens),other results
10,Active,Active,inactive,inactive,inactive,inactive,inactive,inactive,inactive,inactive,inactive,inactive,inactive,Active,inactive,Active,COc1cc(N2CCN(CCOCCOCCNC(=O)CNc3cccc4c3C(=O)N(C3CCC(=O)NC3=O)C4=O)CC2)ccc1Nc1ncc(Cl)c(Nc2ccccc2S(=O)(=O)C(C)C)n1 (stereo not given),Active,inactive,Active,Activity [18]: Active; Activity [19]: Active; Activity [20]: Active; Activity [21]: Active; Activity [22]: Active; Activity [23]: Active; Activity [24]: Active; Activity [25]: Active; Activity [26]: Active; Activity [27]: Active
10,Active,Active,inactive,inactive,inactive,inactive,inactive,inactive,inactive,inactive,inactive,inactive,inactive,Active,inactive,Active,Cc1cc(Nc2ncc(Cl)c(Nc3ccccc3S(=O)(=O)C(C)C)n2)c(OC(C)C)cc1C1CCN(CCOCCOCCNC(=O)CNc2cccc3c2C(=O)N(C2CCC(=O)NC2=O)C3=O)CC1 (stereo not given),Active,inactive,Active,Activity [18]: Active; Activity [19]: Active; Activity [20]: Active; Activity [21]: Active; Activity [22]: Active; Activity [23]: Active; Activity [24]: Active; Activity [25]: Active; Activity [26]: Active; Activity [27]: Active
